Assay outcomes as filed in PubChem BioAssay.
ANO1 activ – TMEM16A chloride channel activators or potentiators, primary screen, cell-based, HTS; 0.3% of 340,000 active; B-score at 10 µM; AID 623877, 2012; HEK293 TMEM16A/YFP-H148Q/I152L, iodide quench fluorescence; hits give low values;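 active = fluorescence-ratio B-score plate-corrected deviation score at least 3 library SD below zero, with starting fluorescence score within 5 deviations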;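 also: channel opened by trigger with iodide after compound preincubation; score built on the fluorescence ratio of max minus min over baseline; more negative score means more quench and so TMEM16A activation or potentiation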
MC4R barr agon – MC4R agonists recruiting beta-arrestin, primary screen, cell-based, luminescence, agonist arm of biased-ligand search; Melanocortin receptor 4 (Homo sapiens), P32245; activation, % at 8.9 µM; 0.98% of 360,000 active; U2OS MC4R beta-arrestin complementation; percent of melanotan II response, DMSO zero; AID 540308, 2011;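 active = activation above a per-plate cutoff, the mean activation of sample wells on that plate plus 3 SD, cut at about 8% in these data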
Target sequence (P32245 whole entry, looked up): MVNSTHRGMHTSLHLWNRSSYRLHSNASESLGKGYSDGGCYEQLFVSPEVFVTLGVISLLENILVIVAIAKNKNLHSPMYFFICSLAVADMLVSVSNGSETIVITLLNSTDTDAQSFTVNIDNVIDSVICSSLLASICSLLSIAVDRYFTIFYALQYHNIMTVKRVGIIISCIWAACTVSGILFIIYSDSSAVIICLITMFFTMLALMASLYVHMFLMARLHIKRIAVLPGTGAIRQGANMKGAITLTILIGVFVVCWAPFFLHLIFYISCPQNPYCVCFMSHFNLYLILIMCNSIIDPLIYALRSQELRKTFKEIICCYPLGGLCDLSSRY
HTR2A ag – mouse Htr2a agonists via beta-arrestin recruitment, primary screen, cell-based, luminescence; 5-hydroxytryptamine receptor 2A (Mus musculus), P35363; CHO-K1 mHTR2A beta-arrestin complementation; percent of 30 µM serotonin response; activation, % at 7.6 µM; 0.66% of 360,000 active; AID 624169, 2012;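 active = activation above a run cutoff, the mean activation of all tested compounds plus 3 SD, cut at about 14% in these data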;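 also: 0% = plate median of compound wells and 100% = 30 µM serotonin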
MC4R antagonist – MC4R antagonists of cAMP signaling, primary screen, cell-based, TR-FRET, antagonist arm of biased-ligand search | 0.48% of 360,000 active | MC4R-expressing cells, MTII-stimulated cAMP, LANCE TR-FRET | Melanocortin receptor 4 (Homo sapiens), P32245 | inhibition, % at 6.5 µM;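 active = inhibition above its plate's cutoff, the mean of tested wells on that plate plus 3 SD, cut at about 29% in these data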;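 also: 0% = Melanotan II alone and 100% = Melanotan II plus saturating MCL0020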
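Material – human MC4R-expressing U2OS cells · Repeats – no replicates · Detection – TR-FRET with Eu-cAMP and labeled anti-cAMP, 671 nm · Times – compound 30 min, challenge 1 h, detection 1 h · Compound – single nominal compound dose of 6.5 µM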
TMEM16A inh – TMEM16A chloride channel inhibitors, primary screen, cell-based, HTS; AID 588511, 2011; HEK293 TMEM16A/YFP iodide influx fluorescence, ionomycin; 1.2% of 310,000 active; normalized B-score (activity score, 25-100; higher = stronger inhibition) at 10 µM; Anoctamin-1 (Mus musculus), Q8BHY3;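 active = ratio plate-corrected score three or more library SD toward inhibition, starting fluorescence score within five deviations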;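 also: score derived from kinetic fluorescence span divided by baseline fluorescence per well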
MIN6 prolif – inducers of MIN6 beta-cell proliferation, primary screen, ATP luminescence, uHTS; AID 2380, 2010; proliferation, % at 10 µM; 0.29% of 330,000 active; MIN6 cells proliferation, ATPlite luminescence, 48 h; cells starved in 0.2% serum; 100% = growth in 10% serum;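 active = compounds whose signal lies at least 3.5 SD above the mean of all wells on their plate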;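 also: 0% = DMSO-treated cells in low-serum medium and 100% = 10% serum control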
OPRM1 ag – OPRM1 agonists via beta-arrestin recruitment, confirmation, counter-screen for mouse HTR2A agonist project, cell-based, luminescence, single concentration. 5.3% of 2,300 active. activation, % at 9.3 µM. U2OS OPRM1 beta-arrestin PathHunter; DMSO 0%, DAMGO 9.3 µM 100%. shares compounds with HTR2A ag;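 active = mean activation above the mean of DMSO-only wells plus 3 SD, cut at about 0.5% in these data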
m5-HT2A ag conf – mouse HTR2A agonists, beta-arrestin recruitment, confirmation, cell-based, luminescence, CHO-K1 PathHunter, triplicate | activation, % at 7.6 µM | shares compounds with HTR2A ag | DMSO 0%, 30 µM serotonin 100% | 19% of 2,300 active;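 active = mean activation across triplicates above the hit threshold derived in the original primary screen, cut at about 15% in these data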
* hit, by the source's call; i = inactive; / = no result shown. Only some compounds are listed: those with a hit (about 3.4% of all), similar ones and a draw of the others.

SMILES	ANO1 activ	MC4R barr agon	HTR2A ag	MC4R antagonist	TMEM16A inh	MIN6 prolif	OPRM1 ag	m5-HT2A ag conf
O=C(CNC(=O)c1ccc(Br)o1)NNC(=O)c1ccccc1O	i	-0.8	16.6*	8.4	i	0.0	-0.6	-3.8
O=c1c(-c2ccc(Oc3ccccc3)cc2)[n+]([O-])c2ccccc2n1OCc1ccccn1	i	-0.6	0.9	16.7	i	1.1	/	/
Cc1cc(C)c(CN2CCN(C(=O)Cn3cnc4c(NCc5ccccc5)ncnc43)CC2)c(C)c1	/	2.4	22.3*	1.2	/	/	/	7.7
COc1ccc(-c2nc(CS(=O)CC(=O)NCCCN3CCOCC3)c(C)o2)cc1OC (centres undefined)	i	0.9	16.9*	-0.3	i	1.6	-0.4	-0.4
Cc1ccccc1-c1ccc(/C=C2/SC(N3CCOCC3)=NC2=O)o1	i	-2.1	21.2*	6.9	i	-3.6	-0.7	89.3*
COc1ccc(CN2C(=O)C(CC(=O)NCCCCc3ccccc3)CC(C(=O)N(C)C)=C2C)cc1 (centres undefined)	/	-0.6	-6.6	7.9	/	/	/	/
CCCCCCOC(=O)c1ccc(N)cc1	i	3.8	-0.7	-5.0	i	0.0	/	/
O=C(CSCc1ccc(Cl)cc1)Nc1cc([N+](=O)[O-])ccc1O	i	1.5	0.1	14.5	i	-5.1	/	/
COc1ccc(CN2C(=O)C(CC(=O)NCc3cccs3)CC(C(=O)N(C(C)C)C(C)C)=C2C)cc1 (centres undefined)	/	-1.7	1.2	3.8	/	/	/	/
CCCN1CCN(C2CCCCC2NS(=O)(=O)c2ccc(Cl)cc2)CC1 (centres undefined)	i	-1.4	-5.9	1.8	i	-3.0	/	/
O=C(CSc1nnc(-c2cccs2)n1C1CC1)NCC1CCCO1 (centres undefined)	i	-0.8	4.3	5.0	/	-2.8	/	/
CN1CCN(c2nc(-c3ccccc3)ncc2S(=O)(=O)c2ccccc2)CC1	i	-0.2	37.6*	-3.1	i	2.9	0.3	29.1*
CCN(CC)S(=O)(=O)c1cc(NC(=O)CN2CCN(c3ccccn3)CC2)ccc1C	i	-2.5	31.7*	3.2	i	-1.3	-0.8	94.5*
CC(=O)Nc1nn(CC(C)C)c2nc3ccc(C)cc3cc12	/	-1.2	7.2	-8.6	/	/	/	/
CCn1c(CNC(=O)Cc2ccc(OC)cc2)nnc1SCCOc1ccccc1	i	-0.5	0.0	6.0	i	-2.7	/	/
O=C(CSc1nc2ccc(Cl)cc2[nH]1)NC1CCCC1	i	-1.8	-5.1	-0.7	i	-0.3	/	/
COc1cc(NC(=O)c2c(-c3ccccc3Cl)noc2C)c2ncccc2c1	i	-3.1	0.7	-3.9	i	-4.0	/	/
CCN(CC)C(=O)c1c(-c2ccccc2)oc2ccc(OC)cc12	i	-0.8	14.8*	2.5	i	-2.8	-0.5	-3.8
C[C@@H]1Cn2cnc(C(=O)N[C@@H](Cc3c[nH]c4ccccc34)C(=O)OC(C)(C)C)c2C(=O)N1	/	0.8	6.2	2.4	/	/	/	/
O=C(Nc1ccncc1)c1cc(-c2cccc(Br)c2)nc2ccccc12	i	21.6*	14.8*	17.6	i	-6.7	3.7*	10.2
